# Laboratory results as given in ChEMBL document CHEMBL1138319, “Synthesis and pharmacological evaluation of fluorescent and photoactivatable analogues of antiplasmodial naphthylisoquinolines” (J Med Chem, 2007).
# pIC50: −log10 of the molar value. Active and inactive are the calls of the source. The calls are words filed in the database; no cut-off is given here.
# How the values were obtained:
# [1] = system: L6; assay: Cytotoxicity against rat L6 cells; assay type: cell-based
# Outline: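 L-6 rat skeletal myoblast cell line; cytotoxicity values reported in µM.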
# [2] = system: Plasmodium falciparum; assay: Antiplasmodial activity against Plasmodium falciparum in human red blood cells after 4 hrs; assay type: functional, organism-based
# [3] = target: T1, Falcipain 2 (Plasmodium falciparum) (UniProt Q9N6S8); assay: Inhibition of Plasmodium falciparum recombinant cysteine protease falcipain-2
# T1 sequence (whole entry): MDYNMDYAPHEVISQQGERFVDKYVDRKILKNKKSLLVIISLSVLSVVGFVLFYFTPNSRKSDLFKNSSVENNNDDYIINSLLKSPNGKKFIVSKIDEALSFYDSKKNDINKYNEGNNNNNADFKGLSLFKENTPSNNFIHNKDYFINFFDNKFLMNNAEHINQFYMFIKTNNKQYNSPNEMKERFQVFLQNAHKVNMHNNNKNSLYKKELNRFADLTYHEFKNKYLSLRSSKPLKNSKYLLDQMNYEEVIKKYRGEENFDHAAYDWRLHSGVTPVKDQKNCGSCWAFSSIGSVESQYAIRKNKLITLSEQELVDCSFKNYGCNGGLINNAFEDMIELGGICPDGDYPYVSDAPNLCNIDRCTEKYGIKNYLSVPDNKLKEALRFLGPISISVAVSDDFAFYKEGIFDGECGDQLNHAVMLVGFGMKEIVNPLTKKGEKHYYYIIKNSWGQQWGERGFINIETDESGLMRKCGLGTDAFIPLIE
SMILES,pIC50 [2],Activity [3],pIC50 [1]
COc1cc([C@@H]2c3cc4c(cc3[C@H](O)[C@H]3COC(=O)[C@H]23)OCO4)cc(OC)c1OC [PODOFILOX],–,–,8.15
COc1cccc2c(-c3cc(CCCOC(=O)N([C@@H](Cc4ccc(OCc5ccc(C(=O)c6ccccc6)cc5)cc4)C(=O)O)S(=O)(=O)c4cccc5c(N(C)C)cccc45)c4c(c3O)[C@@H](C)N[C@H](C)C4)c(C)cc(OC)c12,6.02,–,4.16
COc1cccc2c(-c3cc(CCCO)c4c(c3O)[C@@H](C)N[C@H](C)C4)c(C)cc(OC)c12,5.62,–,4.00

# Further lines, with some results ahead:
pIC50 [2],Activity [3],SMILES,pIC50 [1]
7.35,–,COc1cccc2c(-c3cc(CNCCCCCCNS(=O)(=O)c4cccc5c(N(C)C)cccc45)c4c(c3OCc3ccccc3)[C@@H](C)N(Cc3ccccc3)[C@H](C)C4)c(C)cc(OC)c12,5.60
6.42,inactive,COc1cccc2c(-c3ccc4c(c3O)[C@@H](C)N[C@H](C)C4)c(C)cc(OC)c12 [DIONCOPHYLLINE A],4.54
6.72,–,COC(=O)/C=C/c1cc(-c2c(C)cc(OC)c3c(OC)cccc23)c(OCc2ccccc2)c2c1C[C@@H](C)N(Cc1ccccc1)[C@@H]2C,< 3.85
6.22,–,COc1cccc2c(-c3cc(CNCCCCCCNS(=O)(=O)c4cccc5c(N(C)C)cccc45)c4c(c3O)[C@@H](C)N[C@H](C)C4)c(C)cc(OC)c12,4.78
